Screening results as filed in PubChem.
MrgX1 ag: activates human MrgX1 receptor signaling; 310,000 tested, 0.44% active; MrgX1-HEK293 cells, Fluo-4 calcium fluorescence, agonist mode; hits give high values; Q96LB2; AID 588627; B-score at 10 µM;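 active = calcium response B-score plate-corrected fluorescence ratio at least 3 library SD, with starting fluorescence B-score inside 5 SD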
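Material: MrgX1-expressing HEK293 cells; input: 15,000 cells per well; doses: test compound given as first of three sequential additions; schedule: overnight plating before 1 h dye loading; technique: Fluo-4 NW calcium-flux fluorescence, kinetic read; evaluation: baseline-normalised fluorescence change ratio, B-scored; control set: plate-wise positive and negative controls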
RGS4 pot: potentiators or activators of RGS4. AID 463111. HEK293 M3R/inducible RGS4, carbachol calcium flux Fluo4; hits give low values. B-score at 10 µM. 310,000 tested, 0.92% active;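 active = B-score of the integrated calcium signal more than 4 SD below the library mean, with starting fluorescence not abnormally high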;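 also: negative B-score means reduced calcium response which marks RGS4 activation or potentiation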
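Detection: kinetic calcium fluorescence imaging with Fluo4-AM dye, 2 µM / Material: HEK293 cells with stable M3R and inducible RGS4 / Schedule: recording 10 s baseline at 1 Hz, 100 s post-agonist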
MrgX1 antag: antagonists of human MrgX1 receptor; Q96LB2; MRGX1-HEK293 calcium flux, Fluo-4, BAM8-22 antagonism; hits give low values; B-score at 10 µM; 310,000 tested, 1.3% active; AID 588676;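 active = calcium-response B-score plate-corrected more than 3 library SD below zero, starting fluorescence within 5 deviations, no agonist response on first addition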;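 also: peak minus trough fluorescence over baseline after final BAM8-22 challenge near maximal dose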
RGS4 block: human RGS4 inhibition | B-score at 10 µM | 310,000 tested, 0.45% active | HEK293 M3R/RGS4 inducible, Fluo-4 calcium flux; hits give high values; triggered by carbachol at its EC20 | AID 463165;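 active = B-score, a plate-corrected calcium signal, over three deviations above library mean, with baseline fluorescence within five deviations of library mean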;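 also: RGS4 expression induced by doxycycline in cells with stable M3 receptor; B-score is computed from the integrated fluorescence ratio over baseline after carbachol; higher B-score means a larger calcium signal and so more RGS4 inhibition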
Target sequence (P49798 whole entry, looked up): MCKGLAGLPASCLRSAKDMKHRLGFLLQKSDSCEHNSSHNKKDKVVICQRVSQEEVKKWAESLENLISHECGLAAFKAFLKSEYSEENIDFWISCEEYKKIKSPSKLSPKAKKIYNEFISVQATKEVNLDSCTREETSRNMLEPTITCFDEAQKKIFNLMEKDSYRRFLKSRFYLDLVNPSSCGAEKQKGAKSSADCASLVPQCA
MrgX1 PAM: human MrgX1 positive allosteric modulation, primary screen; 310,000 tested, 0.63% active; Q96LB2; MrgX1-HEK293, Fluo-4 calcium flux, FDSS; hits give high values; B-score at 10 µM; AID 588675;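 active = plate-corrected calcium response at least 3 library SD above typical, normal starting fluorescence, not activating the receptor alone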;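 also: compound read alongside a low EC10 to EC30 dose of BAM8-22 agonist; peak minus trough fluorescence over baseline measured at the second addition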
Hits are given with their value; n = inactive; x = not tested or not shown. A selection: hits, their analogues and other compounds. The true share with any hit is near 3.5%.

SMILES	MrgX1 ag	RGS4 pot	MrgX1 antag	RGS4 block	MrgX1 PAM
CC(=O)Oc1ccc(N(C(C)=O)S(=O)(=O)c2cc([N+](=O)[O-])ccc2C)cc1	n	n	n	n	n
Clc1cccc(Cl)c1CSc1nnc([C@@H]2CCCN2)o1	n	n	n	n	n
C[N+]1(CC(=O)OC2CCCCCCCCCCC2)CCCC1	n	-7.2	n	n	n
COc1ccc(CNC(=O)CSc2ncnc3ccccc23)cc1OC	n	n	n	n	n
CC#CCCc1nc2ccccc2c(=O)n1N	n	n	-6	n	n
Cn1c(C(=O)OC(C(=O)NCc2ccco2)c2ccncc2)cc2sccc21 (centres undefined)	n	n	-4.7	n	n
N#C/C(=C\c1ccc(C#N)cc1)C(=O)N1CCCC1	n	n	n	5.1	n
COc1cccc(-c2ccc(NC(=O)C3CCCN(Cc4cnc(C)n4C)C3)cc2)c1 (centres undefined)	n	-7.1	n	n	n
CN(C)c1ccc(/C=N/N=C(N)N)cc1[N+](=O)[O-]	37	n	n	n	n
Cc1cc(=O)oc2cc(OCC(=O)N3CCN(C(=O)C4COc5ccccc5O4)CC3)ccc12 (centres undefined)	n	n	n	n	n
Cc1ccc(-c2n[nH]c3c2C(c2cccc(O)c2)N(c2ccc(C(=O)O)cc2)C3=O)cc1 (centres undefined)	n	n	n	n	n
COc1cc(N2C(=O)C=CC2=O)c(OC)cc1Cl	n	-7.1	n	n	n
CC(C)C[C@H](NC(=O)c1nc[nH]c1C(=O)N1CCN(c2ccccc2)CC1)C(=O)OC(C)(C)C	n	n	n	n	n
CC1CC(CC(C)C(=O)NC(=S)Nc2ccc(S(N)(=O)=O)cc2)C(=O)O1 (centres undefined)	n	n	-6.5	n	n
CC1(C)Oc2ccc(C(=O)Nc3ccccc3)cc2N(CC#N)C1=O	n	n	n	n	n
CC[C@H](C)Cc1cn([C@@H](CCCCNC(=O)OC(C)(C)C)C(=O)NCCCCCCCCCCC(=O)N2CCN(C(=O)OC(C)(C)C)CC2)nn1	n	x	-7.1	x	n
CC1CN(C(=O)CSc2nnc(-c3ccc(Cl)cc3)n2C)CC(C)O1 (centres undefined)	n	n	n	n	n
O=C(/C=C/c1ccc(F)cc1)NCc1ccco1	n	n	n	n	n
O=C(NCCCNC(=O)c1ccc(Cl)cc1Cl)c1cnccn1	n	n	n	n	n
CCc1nc(N2CCN(C(=O)c3ccco3)CC2)c2c3c(sc2n1)CCCC3	n	n	n	n	n
COC(=O)CN1C(=O)C2(C(C#N)=C(N)Oc3n[nH]c(-c4cccs4)c32)c2ccccc21 (centres undefined)	n	n	n	n	n
Cc1onc(-c2c(F)cccc2Cl)c1C(=O)NC(=S)Nc1c(C)n(C)n(-c2ccccc2)c1=O	n	-9.88	n	n	n
COCC(=O)N1CCC(Oc2ccc(C(=O)NCc3csc(C(C)C)n3)cc2)CC1	n	n	n	n	n
O=C(c1ccco1)N1CCN(Cc2cc(=O)c(OCc3ccccc3)co2)CC1	n	n	-5.3	n	n
CCOP(=O)(c1ccccc1)c1nc(-c2ccc(F)cc2)oc1N1CCCCC1 (centres undefined)	37.8	n	n	n	n
SMILES	MrgX1 ag	RGS4 pot	MrgX1 antag	RGS4 block	MrgX1 PAM
CCc1cc2c(-c3ccccc3)cc(=O)oc2c(CN2CCOCC2)c1O	42.6	n	n	n	n
CC(=O)Nc1ccc(NC(=O)CSc2nnc3ccc(-c4ccc(F)cc4)nn23)cc1	n	n	n	n	n
CC(=O)c1c(C)[nH]c(C(=O)COC(=O)c2cc(S(=O)(=O)N(C)c3ccccc3)ccc2Cl)c1C	n	n	n	n	n
COc1cccc(C(=O)C2CCCN(CC3=Cc4cc(OC)ccc4OC3)C2)c1 (centres undefined)	n	-7	n	n	n
COc1ccc(NC(=O)CN(C)C(=O)c2cc(-c3ccc(Cl)cc3)nc3ccccc23)cc1	n	-8	n	n	n
CN1CCN(/C=N/c2sc3c(c2C#N)CCCCC3)CC1	n	n	n	n	n
COc1ccccc1-c1cnn2c(NCc3ccccc3)cc(C)nc12	n	-7.3	n	n	n
COC(=O)C1(C(C[N+](=O)[O-])c2ccco2)C(=O)NCC1c1ccccc1 (centres undefined)	41.8	n	n	n	n
CCOC(=O)c1c(NC(=O)CSc2nnc(-c3ccccc3)n2CC)sc(C(C)=O)c1C	n	n	n	n	n
Cc1cccc(CSc2nc3c(c(-c4cccs4)c2C#N)CN(C)CC3)c1	n	n	n	n	8.7
